15 compounds from PubChem BioAssay can be followed below.

In general, viability refers to a read-out of living cells in per cent, often relative to untreated cells. Usually inhibition stands for the relative decrease from the control value, in per cent.

Test [1] can be described thus: Her2 expression decrease, cell viability multiplex – SKBR3 breast tumor cells, AlphaScreen, ATP viability, primary screen (AID 461;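 active means Her2 level under about 52% in both replicate screens, with viability over 70% of control, limit read from the data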;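 on Her2 level: lower value means less Her2 protein in the cells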;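 on viability: percent of carrier control wells set as 100% viability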). The note with it: SKBR3 Her2 protein level, 18-24 h, measured here: SKBR3 viability, ATP luminescence, at 10 µM. On the technique in general: Bead proximity is the source of the signal in Alpha formats.
Test [2] concerns the target Receptor tyrosine-protein kinase erbB-2 (Homo sapiens) (UniProt P04626). The test is described as above. The note with it: 18-24 h, at 10 µM, stronger effect = lower value.
A short description of test [3]: reduced viability of SK-BR-3 breast cancer cells – cell-based, 24 h, human, pilot screen (AID 572;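 active means viability at or below 10% of carrier control in both of two separate runs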;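 further: compound exposure lasted between 18 and 24 h rather than exactly 24 h; 100% = carrier-treated control wells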). The note with it: SK-BR-3 viability, CellTiter-Glo luminescence, at 10 µM, stronger effect = lower value. In general terms: Cellular ATP, detected with luciferase, serves as a proxy for viable cell number.
The nature of test [4]: HUVEC growth inhibition – cell-based, human, primary screen (AID 575).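 Further: 100% = median of untreated cell wells with 0.1% DMSO on each plate.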 The note with it: HUVEC proliferation, CellTiter-Glo luminescence, 72 h; at 10 µM; stronger effect = lower value. In a few lines:
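System: primary human umbilical vein endothelial cells; Quantity: 1250 endothelial cells in each well; Buffer or medium: supplemented EBM, 2% fetal bovine serum; Doses: one dose, 10 µM final, 0.1% DMSO; Incubation: 72 h compound incubation; Technique: ATP-based CellTiter-Glo luminescent read; Evaluation: percent of median DMSO-control luminescence; Controls: vehicle and MePR control wells.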

The nature of test [5]: H69AR cell proliferation blockers – human, duplicate replicates, primary screen (AID 580;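 active means viability at or under a set limit in both replicates, limit being median viability minus 3 SD, cut at about 48% in these data, passing the limit was not always enough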;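 further: 100% = mean luminescence of untreated wells and 0% = no signal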). To be noted: H69AR lung tumor cells viability, ATP luminescence, 72 h; at 10 µM; stronger effect = lower value.
Test [6] is described as follows: MRP1 drug-resistance reversers in H69AR cells – cell-based, doxorubicin co-treatment, pilot screen (AID 601;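 active means viability loss from added drug above about 55%, and viability with drug at most 40%, in both replicates, limit read from the data, passing the limit was not always enough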). To be noted: CellTiter-Glo, 72 h, at 10 µM; for differential viability (reversal): stronger effect = higher value.
Test [7] in a line: yeast transport mutant growth inhibition pilot in 384-well plates, post-Golgi transport modulator project (AID 636; in the data active means inhibition above about 31%). To be noted: absorbance 615 nm, about 18 h, stronger effect = higher value.
A short description of test [8]: growth suppression of yeast trafficking mutant, preliminary HTS, modulators of trafficking downstream of Golgi apparatus project, 1536-format plate, OD 615 nm (AID 637; in the data active means inhibition above about 30%). To be noted: yeast transport mutant growth, absorbance 615 nm, 18 h; stronger effect = higher value.
Setting [9] is: H69AR cells + 2 uM doxorubicin, measured here: viability with 2 uM doxorubicin, stronger effect = lower value.
The mark [10] stands for this setting: H69AR cells, compound alone cytotoxicity.

Calls of active or inactive are those of the source.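 How the source made its calls, unless noted: active means viability at or below 30% in both replicate assays; inconclusive means viability at or below 30% in just one of the two assays; inactive means the rest.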

Receptor tyrosine-protein kinase erbB-2 (Homo sapiens), sequence (P04626 whole entry, looked up): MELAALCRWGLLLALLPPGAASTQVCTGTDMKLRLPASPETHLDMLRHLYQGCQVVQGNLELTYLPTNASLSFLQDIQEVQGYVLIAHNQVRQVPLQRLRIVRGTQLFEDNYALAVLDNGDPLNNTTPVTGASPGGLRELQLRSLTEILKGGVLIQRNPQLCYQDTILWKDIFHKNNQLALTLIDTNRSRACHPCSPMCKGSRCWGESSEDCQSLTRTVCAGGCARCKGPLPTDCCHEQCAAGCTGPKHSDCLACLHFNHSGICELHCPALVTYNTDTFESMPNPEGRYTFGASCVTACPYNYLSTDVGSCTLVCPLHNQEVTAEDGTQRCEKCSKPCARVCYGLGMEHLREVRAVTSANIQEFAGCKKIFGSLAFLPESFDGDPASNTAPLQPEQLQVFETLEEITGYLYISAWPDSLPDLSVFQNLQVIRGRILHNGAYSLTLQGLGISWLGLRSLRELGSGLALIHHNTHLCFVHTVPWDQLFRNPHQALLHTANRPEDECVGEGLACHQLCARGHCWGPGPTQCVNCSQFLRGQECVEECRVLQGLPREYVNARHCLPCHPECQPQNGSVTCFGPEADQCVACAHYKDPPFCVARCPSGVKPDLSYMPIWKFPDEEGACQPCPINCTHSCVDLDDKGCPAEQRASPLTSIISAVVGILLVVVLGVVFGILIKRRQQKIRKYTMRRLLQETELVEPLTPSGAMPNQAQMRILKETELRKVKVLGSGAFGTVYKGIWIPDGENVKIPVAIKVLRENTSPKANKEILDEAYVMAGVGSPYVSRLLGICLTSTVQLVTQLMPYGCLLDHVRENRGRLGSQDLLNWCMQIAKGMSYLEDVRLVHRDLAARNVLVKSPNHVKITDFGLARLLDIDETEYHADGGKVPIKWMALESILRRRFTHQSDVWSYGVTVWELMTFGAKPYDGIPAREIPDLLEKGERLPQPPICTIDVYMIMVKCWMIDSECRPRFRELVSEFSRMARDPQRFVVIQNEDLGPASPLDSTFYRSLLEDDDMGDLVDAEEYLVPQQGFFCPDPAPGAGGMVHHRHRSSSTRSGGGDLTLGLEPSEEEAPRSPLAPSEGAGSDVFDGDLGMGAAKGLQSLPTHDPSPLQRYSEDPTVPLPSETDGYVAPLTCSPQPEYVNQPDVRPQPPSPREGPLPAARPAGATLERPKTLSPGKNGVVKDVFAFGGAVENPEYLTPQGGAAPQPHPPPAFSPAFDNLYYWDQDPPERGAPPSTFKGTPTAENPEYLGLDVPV

Regarding `Cc1cc(=O)n(CC(C)C)c(O)c1C#N`, the viability in test [1] was 106%; in test [3] it was 106% (inactive); in test [4], 99.4% (inactive); in test [5], 104% (inactive); in test [6] (setting [9]), 104%; in test [6] (setting [10]), 104%. The Her2 level in test [2] was 98% (inactive). Moreover, the differential viability (reversal) in test [6] (H69AR cells + 2 uM doxorubicin) was 0.33% (inactive). Also, the figures for the inhibition in test [7] and in test [8] were 0.53% (inactive) and 5.08% (inactive), respectively.

Regarding `C=CCOc1ccccc1/C=c1\sc2nc(=O)c(C)nn2c1=O`, the viability in test [1] is 100%; in test [3], 100% (inactive); in test [4], 85.1% (inactive); in test [5] it was 72.6% (inactive); in test [6] (setting [9]) it was 83.1%; in test [6] (setting [10]), 72.6%. Besides, in test [2], the Her2 level is 84% (inactive). Besides, the differential viability (reversal) in test [6] (H69AR cells + 2 uM doxorubicin) was -10.6% (inactive). Besides, the inhibition was -8.27% (inactive) in test [7] and 0.79% (inactive) in test [8].

With `C=CCn1c(C)cc(C(=O)CSc2nc3ccccc3o2)c1C`, the viability in test [1] was 108%; in test [3], 108% (inactive); in test [4] it was 81.2% (inactive); in test [5], 95.6% (inactive); in test [6] (setting [9]), 85.6%; in test [6] (setting [10]), 95.6%. For the same compound, in test [2], the Her2 level was 72.5% (inactive). In addition, the differential viability (reversal) in test [6] (H69AR cells + 2 uM doxorubicin) is 10% (inactive). Moreover, the inhibition was -2.84% (inactive) in test [7] and -3.33% (inactive) in test [8].

Consider `COC(=O)c1cc(Br)c(=O)n(-c2nccs2)c1`, for which the viability in test [1] is 121%; in test [3] it was 121% (inactive); in test [4], 107% (inactive); in test [5] it was 96.5% (inactive); in test [6] (setting [9]), 87.2%; in test [6] (setting [10]), 96.5%. Moreover, the Her2 level in test [2] is 93.5% (inactive). Further, the differential viability (reversal) in test [6] (H69AR cells + 2 uM doxorubicin) is 9.32% (inactive). For the same compound, the inhibition in test [7] is -4.27% (inactive); in test [8] it was -6.39% (inactive).

With `COc1ccc2cc(C#N)c(NC(C)C)nc2c1`, the viability is 90.5% in test [1]; 90.5% (inactive) in test [3]; 90.8% (inactive) in test [4]; 75.4% (inactive) in test [5]; 81.4% in test [6] (setting [9]); 75.4% in test [6] (setting [10]). Besides, the Her2 level in test [2] is 63% (inactive). In test [6] (H69AR cells + 2 uM doxorubicin), the differential viability (reversal) is -6.05% (inactive). Also, the inhibition in test [7] was -2.76% (inactive); in test [8] it was 2.91% (inactive).

Regarding `CCOC(=O)c1c(C)[nH]c(C(=O)CSc2nc3ccccc3o2)c1C`, the viability in test [1] is 85.5%; in test [3], 85.5% (inactive); in test [4], 88.6% (inactive); in test [5] it was 73.3% (inactive); in test [6] (setting [9]) it was 92.2%; in test [6] (setting [10]), 73.3%. Moreover, in test [2], the Her2 level was 85% (inactive). Besides, in test [6] (H69AR cells + 2 uM doxorubicin), the differential viability (reversal) is -18.9% (inactive). Further, the values for the inhibition in test [7] and in test [8] were -1.15% (inactive) and -5.17% (inactive), respectively.

`COc1ccccc1NC(=O)C1CC(=O)N(c2ccc(F)cc2)C1` (stereo not given): the viability in test [1] is 99%; in test [3] it was 99% (inactive); in test [4], 109% (inactive); in test [5] it was 97.3% (inactive); in test [6] (setting [9]), 88.4%; in test [6] (setting [10]), 97.3%. Moreover, the Her2 level in test [2] is 144% (inactive). Besides, in test [6] (H69AR cells + 2 uM doxorubicin), the differential viability (reversal) is 8.91% (inactive). Moreover, the inhibition is 0.53% (inactive) in test [7] and 19.2% (inactive) in test [8].

Regarding `CCOC(=O)c1ccc(S(=O)(=O)NC2CCCCCCC2)n1C`, the viability in test [1] is 113%; in test [3] it was 113% (inactive); in test [4], 86.9% (inactive); in test [5] it was 104% (inactive); in test [6] (setting [9]) it was 107%; in test [6] (setting [10]), 104%. Moreover, the Her2 level in test [2] is 70% (inactive). The differential viability (reversal) in test [6] (H69AR cells + 2 uM doxorubicin) is -3.18% (inactive). The inhibition was -1.49% (inactive) in test [7] and 1.11% (inactive) in test [8].

As for `COc1ccc2c(c1)Sc1ccccc1N2CCN(C)C`, the viability in test [1] is 88.5%; in test [3] it was 88.5% (inactive); in test [4] it was 59.1% (inactive); in test [5], 68.8% (inactive); in test [6] (setting [9]), 72.3%; in test [6] (setting [10]) it was 68.8%. Further, the Her2 level in test [2] was 86.5% (inactive). In addition, the differential viability (reversal) in test [6] (H69AR cells + 2 uM doxorubicin) is -3.43% (inactive). The inhibition in test [7] was -5.39% (inactive); in test [8], -6.29% (inactive).

Take `Cc1csc(NC(=O)c2cc3c(s2)-c2ccccc2OC3)n1`: the viability in test [1] was 91%; in test [3] it was 91% (inactive); in test [4], 75% (inactive); in test [5] it was 37.7% (active); in test [6] (setting [9]) it was 55.5%; in test [6] (setting [10]) it was 37.7%. Moreover, the Her2 level in test [2] is 92.5% (inactive). For the same compound, the differential viability (reversal) in test [6] (H69AR cells + 2 uM doxorubicin) was -17.7% (inactive). Further, the inhibition in test [7] is -2.82% (inactive); in test [8], -1% (inactive).

In the case of `Cc1nc2ccccc2cc1O`, the viability in test [1] is 133%; in test [3], 133% (inactive); in test [4] it was 85.9% (inactive); in test [5], 92% (inactive); in test [6] (setting [9]), 109%; in test [6] (setting [10]), 92%. Further, in test [2], the Her2 level was 104% (inactive). In test [6] (H69AR cells + 2 uM doxorubicin), the differential viability (reversal) is -16.9% (inactive). In addition, the values for the inhibition in test [7] and in test [8] were -6.05% (inactive) and 13.1% (inactive), respectively.

With `CC(C)(C)OC(=O)NC(CCNC=C1C(=O)OC(C)(C)OC1=O)C(=O)O` (stereo not given), the viability in test [1] was 105%; in test [3], 105% (inactive); in test [4], 104% (inactive); in test [5], 101% (inactive); in test [6] (setting [9]), 89.2%; in test [6] (setting [10]) it was 101%. The Her2 level in test [2] was 92.5% (inactive). Further, the differential viability (reversal) in test [6] (H69AR cells + 2 uM doxorubicin) is 11.6% (inactive). Further, the inhibition in test [7] is -7.03% (inactive); in test [8], -3.5% (inactive).

As to `Cc1ccc(C)n1NC(=O)c1ccco1`, the viability is 90% in test [1]; 90% (inactive) in test [3]; 87.2% (inactive) in test [4]; 94.8% (inactive) in test [5]; 104% in test [6] (setting [9]); 94.8% in test [6] (setting [10]). In test [2], the Her2 level was 90% (inactive). In addition, in test [6] (H69AR cells + 2 uM doxorubicin), the differential viability (reversal) is -9.64% (inactive). Also, the figures for the inhibition in test [7] and in test [8] were -2.76% (inactive) and -3.39% (inactive), respectively.

For the compound `O=C(CCN1CCN(C(=O)c2ccco2)CC1)Nc1ccc(F)cc1`, the viability in test [1] was 97.5%; in test [3], 97.5% (inactive); in test [4], 99.8% (inactive); in test [5] it was 97% (inactive); in test [6] (setting [9]) it was 90.9%; in test [6] (setting [10]), 97%. Also, in test [2], the Her2 level was 95% (inactive). In test [6] (H69AR cells + 2 uM doxorubicin), the differential viability (reversal) is 6.06% (inactive). Further, the inhibition is -4.93% (inactive) in test [7] and 2.95% (inactive) in test [8].

For the compound `CCOC(=O)c1ccc(NC(=O)CCNc2c(N3CCCC3)c(=O)c2=O)cc1`, the viability in test [1] was 104%; in test [3] it was 104% (inactive); in test [4], 91.6% (inactive); in test [5], 98.3% (inactive); in test [6] (setting [9]) it was 98%; in test [6] (setting [10]), 98.3%. Moreover, the Her2 level in test [2] is 96.5% (inactive). Besides, the differential viability (reversal) in test [6] (H69AR cells + 2 uM doxorubicin) was 0.27% (inactive). The inhibition in test [7] is -2.5% (inactive); in test [8], 0.18% (inactive).
